Tests used:
Type in all cases: functional
[1] = tested on: SF-268; assay: Cytotoxicity against human SF268 cells assessed as cell growth at 50 uM by SRB assay; conditions: read-out: Activity
[2] = tested on: 786-0; assay: Cytotoxicity against human 786-0 cells assessed as cell growth at 50 uM by SRB assay; conditions: read-out: Activity
[3] = tested on: A498; assay: Cytotoxicity against human A498 cells assessed as cell growth at 50 uM by SRB assay; conditions: read-out: Activity
[4] = tested on: CAKI-1; assay: Cytotoxicity against human Caki1 cells assessed as cell growth at 50 uM by SRB assay; conditions: read-out: Activity
[5] = tested on: BT-549; assay: Cytotoxicity against human BT549 cells assessed as cell growth at 50 uM by SRB assay; conditions: read-out: Activity
[6] = tested on: SR; assay: Cytotoxicity against human SR cells by SRB assay
Procedure, shortened: (§1)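 NCI-60 panel screen; 5-dose testing giving GI50 per cell line, plus a single 10 µM one-dose test. Method details not given beyond the NCI screen.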

[7] = tested on: HOP-92; assay: Cytotoxicity against human HOP92 cells by SRB assay
Procedure, shortened: (§2)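 Measured in the NCI-60 human tumour cell line panel using five-dose testing. Growth was recorded at each dose for each cell line, and a GI50 was derived for each line.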

[8] = tested on: NCI-H226; assay: Cytotoxicity against human NCI-H226 cells by SRB assay; procedure, shortened: as §1
[9] = tested on: KM12; assay: Cytotoxicity against human KM12 cells by SRB assay; procedure, shortened: as §1
[10] = tested on: UACC-62; assay: Cytotoxicity against human UACC62 cells by SRB assay; procedure, shortened: as §1
[11] = tested on: OVCAR-8; assay: Cytotoxicity against human OVCAR8 cells by SRB assay; procedure, shortened: as §1
[12] = tested on: RXF 393; assay: Cytotoxicity against human RXF393 cells by SRB assay; procedure, shortened: as §1
[13] = tested on: MDA-MB-231; assay: Cytotoxicity against human MDA-MB-231/ATCC cells by SRB assay; procedure, shortened: as §1
[14] = tested on: BT-549; assay: Cytotoxicity against human BT549 cells by SRB assay
[15] = tested on: MDA-MB-468; assay: Cytotoxicity against human MDA-MB-468 cells by SRB assay; procedure, shortened: as §1
[16] = tested on: NCI-H460; assay: Cytotoxicity against human NCI-H460 cells assessed as cell growth at 0.005 uM by SRB assay; conditions: read-out: Activity
[17] = tested on: NCI-H522; assay: Cytotoxicity against human NCI-H522 cells assessed as cell growth at 0.005 uM by SRB assay; conditions: read-out: Activity
[18] = tested on: KM12; assay: Cytotoxicity against human KM12 cells assessed as cell growth at 0.005 uM by SRB assay; conditions: read-out: Activity
[19] = tested on: SF-268; assay: Cytotoxicity against human SF268 cells assessed as cell growth at 0.005 uM by SRB assay; conditions: read-out: Activity
[20] = tested on: SNB-19; assay: Cytotoxicity against human SNB19 cells assessed as cell growth at 0.005 uM by SRB assay; conditions: read-out: Activity
[21] = tested on: M14; assay: Cytotoxicity against human M14 cells assessed as cell growth at 0.005 uM by SRB assay; conditions: read-out: Activity
[22] = tested on: SK-MEL-28; assay: Cytotoxicity against human SK-MEL-28 cells assessed as cell growth at 0.005 uM by SRB assay; conditions: read-out: Activity
[23] = tested on: OVCAR-8; assay: Cytotoxicity against human OVCAR8 cells assessed as cell growth at 0.005 uM by SRB assay; conditions: read-out: Activity
[24] = tested on: TK-10; assay: Cytotoxicity against human TK10 cells assessed as cell growth at 0.005 uM by SRB assay; conditions: read-out: Activity
[25] = tested on: T47D; assay: Cytotoxicity against human T47D cells assessed as cell growth at 0.005 uM by SRB assay; conditions: read-out: Activity
[26] = tested on: SR; assay: Cytotoxicity against human SR cells assessed as cell growth at 0.05 uM by SRB assay; conditions: read-out: Activity
[27] = tested on: COLO 205; assay: Cytotoxicity against human COLO205 cells assessed as cell growth at 0.05 uM by SRB assay; conditions: read-out: Activity
[28] = tested on: SK-MEL-5; assay: Cytotoxicity against human SK-MEL-5 cells assessed as cell growth at 0.05 uM by SRB assay; conditions: read-out: Activity
[29] = tested on: ACHN; assay: Cytotoxicity against human ACHN cells assessed as cell growth at 0.05 uM by SRB assay; conditions: read-out: Activity
[30] = tested on: TK-10; assay: Cytotoxicity against human TK10 cells assessed as cell growth at 0.05 uM by SRB assay; conditions: read-out: Activity
[31] = tested on: T47D; assay: Cytotoxicity against human T47D cells assessed as cell growth at 0.05 uM by SRB assay; conditions: read-out: Activity
[32] = tested on: MOLT-4; assay: Cytotoxicity against human MOLT4 cells assessed as cell growth at 0.5 uM by SRB assay; conditions: read-out: Activity
[33] = tested on: NCI-H23; assay: Cytotoxicity against human NCI-H23 cells assessed as cell growth at 0.5 uM by SRB assay; conditions: read-out: Activity
[34] = tested on: SNB-19; assay: Cytotoxicity against human SNB19 cells assessed as cell growth at 0.5 uM by SRB assay; conditions: read-out: Activity
[35] = tested on: NCI-H226; assay: Cytotoxicity against human NCI-H226 cells assessed as cell growth at 5 uM by SRB assay; conditions: read-out: Activity
[36] = tested on: HCC 2998; assay: Cytotoxicity against human HCC2998 cells assessed as cell growth at 5 uM by SRB assay; conditions: read-out: Activity; procedure, shortened: as §2
[37] = tested on: KM12; assay: Cytotoxicity against human KM12 cells assessed as cell growth at 5 uM by SRB assay; conditions: read-out: Activity
[38] = tested on: RPMI-8226; assay: Cytotoxicity against human RPMI8226 cells assessed as cell growth at 50 uM by SRB assay; conditions: read-out: Activity
[39] = tested on: NCI-H23; assay: Cytotoxicity against human NCI-H23 cells assessed as cell growth at 50 uM by SRB assay; conditions: read-out: Activity
[40] = tested on: COLO 205; assay: Cytotoxicity against human COLO205 cells assessed as cell growth at 50 uM by SRB assay; conditions: read-out: Activity
[41] = read-out: LC50 (the source's name)
[42] = read-out: pLC50 (the source's name) (converted)

With `COc1cc([C@@H]2c3cc4c(cc3[C@@H](NC(=O)CN3CCN(CCCCCCN5CCN(CC(=O)N[C@@H]6c7cc8c(cc7[C@@H](c7cc(OC)c(O)c(OC)c7)[C@H]7C(=O)OC[C@@H]76)OCO8)CC5)CC3)[C@H]3COC(=O)[C@H]23)OCO4)cc(OC)c1O` the growth at 50 µM [1] was 10%, the growth at 50 µM [2] was -10% and the growth at 50 µM [3] was -10%. It also gave a growth at 50 µM [4] of 57%, a growth at 50 µM [5] of -40% and a GI50 ([6]; read-out: GI50) of 0.106 µM. It also gave a CC50 [6, 41] greater than 50 µM, a TGI ([6]; read-out: TGI) greater than 50 µM and a GI50 ([6]; read-out: pGI50 (converted)) of 0.105 µM. It also gave a CC50 [6, 42] greater than 50.1 µM, a TGI ([6]; read-out: pTGI (converted)) greater than 50.1 µM and a GI50 ([7]; read-out: GI50) of 1.55 µM. For the same molecule, the CC50 [7, 41] was greater than 50 µM, the TGI ([7]; read-out: TGI) was greater than 50 µM and the GI50 ([7]; read-out: pGI50 (converted)) was 1.55 µM. It also gave a CC50 [7, 42] greater than 50.1 µM, a TGI ([7]; read-out: pTGI (converted)) greater than 50.1 µM and a GI50 ([8]; read-out: GI50) of 5.42 µM. For the same molecule, the CC50 [8, 41] was greater than 50 µM, the TGI ([8]; read-out: TGI) was 46.8 µM and the GI50 ([8]; read-out: pGI50 (converted)) was 5.37 µM. It also gave a CC50 [8, 42] greater than 50.1 µM, a TGI ([8]; read-out: pTGI (converted)) of 46.8 µM and a GI50 ([9]; read-out: GI50) of 3.79 µM. The CC50 [9, 41] was greater than 50 µM, the TGI ([9]; read-out: TGI) was greater than 50 µM and the GI50 ([9]; read-out: pGI50 (converted)) was 3.8 µM. The CC50 [9, 42] was greater than 50.1 µM, the TGI ([9]; read-out: pTGI (converted)) was greater than 50.1 µM and the GI50 ([10]; read-out: GI50) was 1.55 µM. For the same molecule, the CC50 [10, 41] was greater than 50 µM, the TGI ([10]; read-out: TGI) was 35.7 µM and the GI50 ([10]; read-out: pGI50 (converted)) was 1.55 µM. For the same molecule, the CC50 [10, 42] was greater than 50.1 µM, the TGI ([10]; read-out: pTGI (converted)) was 35.5 µM and the GI50 ([11]; read-out: GI50) was 35.7 µM. For the same molecule, the CC50 [11, 41] was greater than 50 µM, the TGI ([11]; read-out: TGI) was greater than 50 µM and the GI50 ([11]; read-out: pGI50 (converted)) was 35.5 µM. It also gave a CC50 [11, 42] greater than 50.1 µM, a TGI ([11]; read-out: pTGI (converted)) greater than 50.1 µM and a GI50 ([12]; read-out: GI50) of 9.33 µM. The CC50 [12, 41] was greater than 50 µM, the TGI ([12]; read-out: TGI) was greater than 50 µM and the GI50 ([12]; read-out: pGI50 (converted)) was 9.33 µM. The CC50 [12, 42] was greater than 50.1 µM, the TGI ([12]; read-out: pTGI (converted)) was greater than 50.1 µM and the GI50 ([13]; read-out: GI50) was 13.6 µM. The CC50 [13, 41] was greater than 50 µM, the TGI ([13]; read-out: TGI) was greater than 50 µM and the GI50 ([13]; read-out: pGI50 (converted)) was 13.5 µM. The CC50 [13, 42] was greater than 50.1 µM, the TGI ([13]; read-out: pTGI (converted)) was greater than 50.1 µM and the GI50 ([14]; read-out: GI50) was 0.757 µM. The CC50 [14, 41] was greater than 50 µM, the TGI ([14]; read-out: TGI) was 4.24 µM and the GI50 ([14]; read-out: pGI50 (converted)) was 0.759 µM. For the same molecule, the CC50 [14, 42] was greater than 50.1 µM, the TGI ([14]; read-out: pTGI (converted)) was 4.27 µM and the GI50 ([15]; read-out: GI50) was 1.72 µM. For the same molecule, the CC50 [15, 41] was 50 µM, the TGI ([15]; read-out: TGI) was 12.3 µM and the GI50 ([15]; read-out: pGI50 (converted)) was 1.74 µM. It also gave a CC50 [15, 42] greater than 50.1 µM, a TGI ([15]; read-out: pTGI (converted)) of 12.3 µM and a growth at 0.005 µM [16] of 100%. For the same molecule, the growth at 0.005 µM [17] was 99%, the growth at 0.005 µM [18] was 103% and the growth at 0.005 µM [19] was 97%. The growth at 0.005 µM [20] was 97%, the growth at 0.005 µM [21] was 89% and the growth at 0.005 µM [22] was 100%. For the same molecule, the growth at 0.005 µM [23] was 110%, the growth at 0.005 µM [24] was 101% and the growth at 0.005 µM [25] was 97%. The growth at 0.05 µM [26] was 64%, the growth at 0.05 µM [27] was 99% and the growth at 0.05 µM [28] was 93%. The growth at 0.05 µM [29] was 98%, the growth at 0.05 µM [30] was 98% and the growth at 0.05 µM [31] was 90%. The growth at 0.5 µM [32] was 23%, the growth at 0.5 µM [33] was 95% and the growth at 0.5 µM [34] was 66%. It also gave a growth at 5 µM [35] of 52%, a growth at 5 µM [36] of 73% and a growth at 5 µM [37] of 46%. It also gave a growth at 50 µM [38] of -13%, a growth at 50 µM [39] of -6% and a growth at 50 µM [40] of -3%.
